# Experiment: Partition coefficient (logP)
# Format: physicochemical
# Settings: octanol/water
# Summary of the method: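 Octanol/water log P was calculated, not measured, using a fragment-based atom/fragment-contribution estimation program applied to each ligand structure.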
row,Compound,logP
1,CC(C)C(CC(=O)OC[C@H](CO)OC(=O)CC(C(C)C)C(C)C)C(C)C,5.8
2,CC(C)C/C=C1/CC(CO)(COC(=O)CC(C(C)C)C(C)C)OC1=O (stereo not given),4.1
3,CC(C)C(=CC(=O)O[C@@H](CO)COC(=O)CC(C(C)C)C(C)C)C(C)C,5.7
4,CC(C)CC(=O)OC[C@H](CO)OC(=O)C=C(C(C)C)C(C)C,3.9

# Next, values leading:
row,logP,Compound
1,3.2,CC(C)=C1CC(CO)(COC(=O)CC(C(C)C)C(C)C)OC1=O (stereo not given)
2,3.2,CC(C)CC(=O)OCC1(CO)CC(=C(C(C)C)C(C)C)C(=O)O1 (stereo not given)
3,4.1,CC(C)CC(=O)OCC1(CO)C/C(=C/CC(C(C)C)C(C)C)C(=O)O1 (stereo not given)
4,4.1,CC(C)C/C=C1\CC(CO)(COC(=O)CC(C(C)C)C(C)C)OC1=O (stereo not given)
5,4.1,CC(C)CC(=O)OCC1(CO)C/C(=C\CC(C(C)C)C(C)C)C(=O)O1 (stereo not given)
6,3.9,CC(C)=CC(=O)O[C@@H](CO)COC(=O)CC(C(C)C)C(C)C

# — ChEMBL document CHEMBL1136771, “Differential binding modes of diacylglycerol (DAG) and DAG lactones to protein kinase C (PK-C)” (J Med Chem, 2003)
